# In article PMC7346264 (ACS Omega, 2020):
# Several values for one entry are separate records, joined by “and”; a condition that tells them apart may be missing. Equal entries are not always repeated. Where two headings read alike, the source gives them in different places. Where no end group is shown, it is not given here.
# Tests used:
# [1] = format: in vitro ADME, human; details: for T90 in days (±SEM) in P100 plasma: 50 nM, T90 extrapolated; for original content still present / detected in plasma: after 1 month of storage at −80 °C, P100 plasma
# How it was run: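 Cell-free plasma from BD P100 tubes spiked with the training peptide mix, 50 nM each (final). Aliquots stored at 4, −35 or −80 °C for up to 1 month. Sampled before storage and at 1, 7 and 30 days. Each 50 µL sample was acidified-acetonitrile precipitated, sonicated, boiled and centrifuged, then run by UPLC–MS/MS. Content normalised to baseline. T90 extrapolated from first-order decay fits.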
# [2] = format: in vitro ADME, human; details: whole blood
# How it was run: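 Validation arm: fresh whole blood in EDTA or BD P100 tubes, equilibrated 30 min at 4 °C. Spiked with four peptides not used in training, 10 nM each (final). Aliquots taken at 0–7.5 h and centrifuged 1800g for 10 min. Plasma deproteinised with acidified acetonitrile, then quantified by UPLC–MS/MS MRM. Decay constant taken from the ln-linear slope. T50/T90 derived assuming first-order kinetics, SEM by error propagation.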
# [3] = format: in vitro ADME, human; details: time frame of 7.5 h, at both 4 and 21 °C, all tubes
# How it was run: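 Fresh donor whole blood, in EDTA, EDTA plus protease-inhibitor cocktail (1:100 final), BD P100 or BD P800 tubes, held 30 min at 4, 21 or 37 °C. Then spiked with peptide mix at 10 nM each (final). Sampled at 0, 2.5, 5 and 7.5 h and centrifuged. Plasma acetonitrile/formic acid precipitated and analysed by amide UPLC–ESI(+)–MS/MS MRM. T0-normalised ln areas fitted first-order (λ). T50/T90 reported ±SEM by error propagation, n = 4.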
# [4] = storage at 4 °C, n = 4, up to 1 month
# [5] = storage at −35 °C, n = 4, thawed once, up to 1 month
# [6] = storage at −80 °C, n = 4, thawed once, up to 1 month
# [7] = external validation, P100 tube, 4 °C
# [8] = head-to-head comparison, EDTA sampling tube at 4 °C
# [9] = head-to-head comparison, P100 sampling tube at 4 °C
substance,measurement,setting,value
SNLVECVFSLFKKCN [Q076],T90 in days (±SEM) in P100 plasma,[1]; [4],1.24 (±0.03) days
same,T90 in days (±SEM) in P100 plasma,[1]; [5],20.4 (±13.67) days
same,T90 in days (±SEM) in P100 plasma,[1]; [6],13.2 (±4.80) days
"SDLPFEH [Q164, SDLPFEH]",original content still present / detected in plasma,[1],more than 95%
same,T90 in days (±SEM) in P100 plasma,[1]; [4],0.95 (±0.23) days
same,T90 in days (±SEM) in P100 plasma,[1]; [5],33.8 (±45.91) days
same,T90 in days (±SEM) in P100 plasma,[1]; [6],96.3 (±136.01) days
SGSLSTFFRLFNRSFTQALGK [Q176],original content still present / detected in plasma,[1],more than 95%
same,T90 in days (±SEM) in P100 plasma,[1]; [4],0.48 (±0.02) days
same,T90 in days (±SEM) in P100 plasma,[1]; [5],16.4 (±6.98) days
same,T90 in days (±SEM) in P100 plasma,[1]; [6],46.4 (±64.18) days
ESRVSRIILDFLFQRKK [Q055],T50 [±SEM],[2]; [7],1.49 [±0.12] h
same,T90 [±SEM] (time where 90% of the peptide is still present),[2]; [7],0.23 [±0.02] h
same,decay constant (λ) [±SEM],[2]; [7],–0.00776 [±0.00064]
same,T50 [±SEM],[2]; [8],1.35 [±0.33] h
same,T90 [±SEM],[2]; [8],0.21 [±0.05] h
same,decay constant (λ) [±SEM],[2]; [8],–0.00856 [±0.0021]
same,T50 [±SEM],[2]; [9],2.07 [±0.36] ^a h
same,T90 [±SEM],[2]; [9],0.31 [±0.05] ^a h
same,decay constant (λ) [±SEM],[2]; [9],–0.00559 [±0.00098]
"SIFTLVA [Q184, SIFTLVA]",degradation of the peptide in whole blood,[3],no degradation
same,original content still present / detected in plasma,[1],~25%
same,T90 in days (±SEM) in P100 plasma,[1]; [4],2.24 (±0.20) days
same,T90 in days (±SEM) in P100 plasma,[1]; [5],2.56 (±0.21) days
same,T90 in days (±SEM) in P100 plasma,[1]; [6],2.6 days and 2.61 (±0.23) days
ESRLPKIRFDFIFPRKK [Q054],T50 [±SEM],[2]; [7],1.87 [±0.17] h
same,T90 [±SEM] (time where 90% of the peptide is still present),[2]; [7],0.28 [±0.03] h
same,decay constant (λ) [±SEM],[2]; [7],–0.00619 [±0.00056]
